{"data": "Measurements gathered from unrelated publications", "target": "Serine/threonine-protein kinase PAK 4 (PAK4, Homo sapiens, UniProt O96013)", "note": "Compare with care: the assays were run in different laboratories."}
{"Structure (SMILES)": "CS(=O)(=O)N1CCCC(NC(=O)[C@H](CCC2CCCCC2)NC(=O)c2ccc(CNc3ncnc4c3nnn4-c3ccccc3)cc2)C1 (stereo partly shown)", "read-out": "cell-free assay", "technique": "competition with immobilised ligand", "concentration": "0.1 µM", "measurement": "remaining binding", "result": "100%"}
{"Structure (SMILES)": "COc1cc(/C=C/C(=O)CC(=O)/C=C/c2ccc(O)c(OC)c2)ccc1O", "read-out": "enzyme activity", "action": "inhibitor", "concentration": "1 µM", "measurement": "activity vs control", "result": "78%"}
{"Structure (SMILES)": "CCC(=O)N[C@H]1CC[C@@H](C(=O)N(C)c2ccc(-c3nc4ccccc4o3)cc2)C1", "read-out": "cell-free assay", "technique": "competition with immobilised ligand", "concentration": "1 µM", "measurement": "remaining binding", "result": "100%"}
{"Structure (SMILES)": "Cc1[nH]c(/C=C2\\C(=O)Nc3ccc(F)cc32)c(C)c1C(=O)N[C@H]1CCN(C(=O)N(C)C)C1", "read-out": "enzyme activity", "action": "inhibitor", "concentration": "0.1 µM", "measurement": "remaining activity", "result": "109%"}
{"Structure (SMILES)": "Nc1nc(NC2CCCCC2)sc1C(=O)c1ccccc1", "read-out": "enzyme activity", "action": "inhibitor", "concentration": "10 µM", "measurement": "remaining activity", "result": "88%"}
{"Structure (SMILES)": "C[C@@H]1CN(c2cc(-c3n[nH]c4ccc(OC5(C)CC5)cc34)ncn2)C[C@H](C)O1", "read-out": "cell-free assay", "technique": "competition with immobilised ligand", "concentration": "0.1 µM", "measurement": "remaining binding", "result": "97%"}
{"Structure (SMILES)": "N#CCCc1ccc2c(c1)-c1[nH]c3ccc([N+](=O)[O-])cc3c1CC(=O)N2", "read-out": "cell-free assay", "concentration": "0.5 µM", "measurement": "remaining signal", "result": "86.4%"}
{"Structure (SMILES)": "FC(F)c1nc2ccccc2n1-c1nc(N2CCOCC2)nc(N2CCOCC2)n1", "read-out": "enzyme activity", "action": "inhibitor", "concentration": "10 µM", "measurement": "remaining activity", "result": "92%"}
{"Structure (SMILES)": "CC/C(=N\\NC(=O)NCc1cccc(O)c1)c1ccc(O)c(C)c1O", "read-out": "enzyme activity", "action": "inhibitor", "concentration": "0.1 µM", "measurement": "inhibition", "result": "10.6%"}
{"Structure (SMILES)": "CN(C(=O)c1ccccc1)c1cc(N(C)c2ccc3c(c2)CCc2ccc(C(=O)NCCN4CCOCC4)cc2C3=O)ccc1F", "read-out": "cell-free assay", "technique": "competition with immobilised ligand", "concentration": "1 µM", "measurement": "remaining binding", "result": "83%"}
{"Structure (SMILES)": "CS(=O)(=O)CCNCc1ccc(-c2ccc3ncnc(Nc4ccc(OCc5cccc(F)c5)c(Cl)c4)c3c2)o1", "read-out": "cell-free assay", "concentration": "0.5 µM", "measurement": "remaining signal", "result": "89.9%"}
{"Structure (SMILES)": "Nc1ncnc2occ(-c3ccc(NC(=O)Nc4cc(C(F)(F)F)ccc4F)cc3)c12", "read-out": "cell-free assay", "action": "inhibitor", "concentration": "20 µM", "measurement": "remaining signal", "result": "61%"}
{"Structure (SMILES)": "Cc1cc(NC(=O)c2cccc3cc(-c4cccc5[nH]nc(N)c45)ccc23)ccc1F", "read-out": "enzyme activity", "action": "inhibitor", "concentration": "0.1 µM", "measurement": "activity vs control", "result": "97%"}
{"Structure (SMILES)": "COc1cc(Cl)c(C(=O)N[C@@H](CN[C@H]2CC[C@@H](N)CC2)Cc2ccc(C#N)cc2)cc1-c1ccc(CN[C@H](C)c2ccc(C)cc2)o1", "read-out": "enzyme activity", "action": "inhibitor", "concentration": "1 µM", "measurement": "remaining activity", "result": "102%"}
{"Structure (SMILES)": "COc1cc(Nc2cnc(C#N)c(O[C@H](C)CN(C)C)n2)ncc1-c1cnn(C)c1", "read-out": "enzyme activity", "action": "inhibitor", "technique": "radiometric", "concentration": "10 µM", "measurement": "remaining activity", "result": "70%"}
{"Structure (SMILES)": "CSc1nc(C)c(-c2ccnc(Nc3ccc(N4CCOCC4)cc3)c2)[nH]1", "read-out": "enzyme activity", "action": "inhibitor", "concentration": "10 µM", "measurement": "inhibition", "result": "-3.9%"}
{"Structure (SMILES)": "CCN(CC)CCNC(=O)c1c(C)[nH]c(/C=C2\\C(=O)Nc3ccc(F)cc32)c1C", "read-out": "enzyme activity", "action": "inhibitor", "concentration": "0.1 µM", "measurement": "remaining activity", "result": "90%"}
{"Structure (SMILES)": "CC(C)(C)C(=O)c1sc(NC2CCCCC2)nc1N", "read-out": "enzyme activity", "action": "inhibitor", "concentration": "10 µM", "measurement": "remaining activity", "result": "88%"}
{"Structure (SMILES)": "CCN(CC)CCNC(=O)c1c(C)[nH]c(/C=C2\\C(=O)Nc3ccc(F)cc32)c1C", "read-out": "enzyme activity", "action": "inhibitor", "concentration": "0.3 µM", "measurement": "inhibition", "result": "-9%"}
{"Structure (SMILES)": "Nc1cnc(N2CCc3cc(S(=O)(=O)Nc4c(F)cc(Cl)cc4F)cc(N4CCCC4=O)c32)nc1", "read-out": "cell-free assay", "technique": "competition with immobilised ligand", "concentration": "1 µM", "measurement": "remaining binding", "result": "89%"}
{"Structure (SMILES)": "Cc1ccc(C(=O)NCc2ccsc2)cc1C#Cc1cn(C(C)C)c2ncnc(N)c12", "read-out": "enzyme activity", "action": "inhibitor", "concentration": "1 µM", "measurement": "activity vs control", "result": "102%"}
{"Structure (SMILES)": "Cc1c[nH]c2nccc(Oc3c(F)cc(Nc4cc(Cl)nc(N)n4)cc3F)c12", "read-out": "cell-free assay", "technique": "competition with immobilised ligand", "concentration": "0.1 µM", "measurement": "remaining binding", "result": "100%"}
{"Structure (SMILES)": "FC(F)(F)Oc1cccc(-c2cnc3ccc(-c4ccncc4)nn23)c1", "read-out": "enzyme activity", "action": "inhibitor", "technique": "radiometric", "concentration": "1 µM", "measurement": "activity vs control", "result": "81%"}
{"Structure (SMILES)": "Cc1sc(C(=O)NC2COC2)cc1-n1cc(NC(=O)Nc2c(F)cccc2Cl)cn1", "read-out": "enzyme activity", "action": "inhibitor", "concentration": "10 µM", "measurement": "remaining activity", "result": "106%"}
{"Structure (SMILES)": "CCCOc1ccc(OC)c(F)c1C(=O)c1ccc(C(=O)N[C@@H]2CNC[C@H]2NC(=O)c2ccc3[nH]ncc3c2)cc1", "read-out": "enzyme activity", "action": "inhibitor", "concentration": "10 µM", "measurement": "remaining activity", "result": "90%"}
{"Structure (SMILES)": "NS(=O)(=O)c1cc(NC(=O)C2(c3ccccc3Cl)CC2)ccc1Oc1cccc(Cl)c1", "read-out": "cell-free assay", "technique": "competition with immobilised ligand", "concentration": "1 µM", "measurement": "remaining binding", "result": "74%"}
{"Structure (SMILES)": "CNC(=O)c1cc(Oc2ccc(NC(=O)Nc3ccc(Cl)c(C(F)(F)F)c3)cc2)ccn1", "read-out": "enzyme activity", "action": "inhibitor", "concentration": "0.3 µM", "measurement": "inhibition", "result": "-11%"}
{"Structure (SMILES)": "O=C(Nc1cnn(-c2csc(C(=O)NC3COC3)c2)c1)Nc1ccccc1Cl", "read-out": "enzyme activity", "action": "inhibitor", "concentration": "5 µM", "measurement": "remaining activity", "result": "98.9%"}
{"Structure (SMILES)": "O=C1Nc2ccc(Cl)cc2C1=Cc1cc(Cl)c(O)c(Cl)c1", "read-out": "cell-free assay", "concentration": "0.5 µM", "measurement": "remaining signal", "result": "88.7%"}
{"Structure (SMILES)": "Cc1ccc(Nc2nccc(N(C)c3ccc4c(C)n(C)nc4c3)n2)cc1S(N)(=O)=O", "read-out": "enzyme activity", "action": "inhibitor", "concentration": "10 µM", "measurement": "inhibition", "result": "35%"}
{"Structure (SMILES)": "COc1cc(-c2cn(C3CCc4c(F)cccc4N(CC(F)(F)F)C3=O)nn2)ccc1-n1cnc(C)c1 (stereo not shown)", "read-out": "cell-free assay", "technique": "competition with immobilised ligand", "concentration": "1 µM", "measurement": "remaining binding", "result": "99%"}
{"Structure (SMILES)": "CC(C)(C)c1nc2c(s1)c1nc(N)ncc1c1ccc(NS(=O)(=O)c3c(F)cccc3F)c(F)c12", "read-out": "enzyme activity", "action": "inhibitor", "technique": "radiometric", "concentration": "1 µM", "measurement": "remaining activity", "result": "86%"}
{"Structure (SMILES)": "O=C(CSc1nc2nccnc2c(=O)n1CCc1ccccc1)Nc1nccs1", "read-out": "enzyme activity", "action": "inhibitor", "concentration": "10 µM", "measurement": "inhibition", "result": "2%"}
{"Structure (SMILES)": "COc1cc(-c2cc(-c3ccc(N4CCNCC4)cc3)cnc2C)cc(OC)c1OC", "read-out": "enzyme activity", "action": "inhibitor", "concentration": "0.1 µM", "measurement": "inhibition", "result": "1%"}
